Experimental data taken from ChEMBL document CHEMBL3044605, “Inhibition of the Fe(4)S(4)-cluster-containing protein IspH (LytB): electron paramagnetic resonance, metallacycles, and mechanisms” (J Am Chem Soc, 2010).

The molecules below were run against T1, 4-hydroxy-3-methylbut-2-enyl diphosphate reductase (Aquifex aeolicus (strain VF5), UniProt O67625) (assay: Inhibition of Aquifex aeolicus IspH expressed in Escherichia coli BL21 (DE3) using HMBPP substrate).
T1 sequence (O67625 whole entry): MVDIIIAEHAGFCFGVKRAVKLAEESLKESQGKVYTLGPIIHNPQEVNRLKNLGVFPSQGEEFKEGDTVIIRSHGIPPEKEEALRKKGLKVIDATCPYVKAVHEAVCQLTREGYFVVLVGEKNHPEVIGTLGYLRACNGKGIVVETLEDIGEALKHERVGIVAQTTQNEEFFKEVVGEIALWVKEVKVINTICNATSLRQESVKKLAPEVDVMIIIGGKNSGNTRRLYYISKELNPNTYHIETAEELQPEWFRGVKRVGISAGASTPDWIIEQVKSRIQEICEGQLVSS
Type: single protein
Summary of the method: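 A. aeolicus IspH expressed in BL-21(DE3), Ni-NTA purified, Fe4S4 cluster reconstituted anaerobically (DTT, sulfur, FeCl3; A410/A280 ≥0.38). Anaerobic assay, room temp, pH 8.0 Tris/NaCl/glycerol buffer, 0.4 mM dithionite, 2 mM methyl viologen, 72 nM IspH. Inhibitor preincubated 10 min, then 34 μM HMBPP added. Initial rates at 732 nm, dose-response fit for IC50; Ki via Cheng-Prusoff (KM 7 μM).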

| SMILES | IC50 [µM] | Ki [µM] |
| --- | --- | --- |
| Cc1ccc[n+](CC(O)(P(=O)([O-])O)P(=O)(O)O)c1 (configuration not stated) | 540 |  |
| CC(Cc1cccnc1)(P(=O)(O)O)P(=O)(O)O | > 1000 |  |
| O=P(O)(O)OP(=O)(O)OCc1cccnc1 | 38 |  |
| O=P(O)(O)OP(=O)(O)OCc1ccc(Cl)nc1 | 3700 |  |
| O=P(O)(O)C(CNc1ccccn1)P(=O)(O)O | > 1000 |  |
| O=P(O)(O)C(O)(Cc1ccccn1)P(=O)(O)O | 485 |  |
| Cc1ccnc(NC(P(=O)(O)O)P(=O)(O)O)c1 | 67 |  |
| O=P(O)(O)C(Cc1cccnc1)P(=O)(O)O | > 1000 |  |
| C[n+]1cccc(CC(O)(P(=O)(O)O)P(=O)(O)O)c1 | > 1000 |  |
| N#CCCOP(=O)(O)OP(=O)(O)O [2-CYANOETHYL DIPHOSPHATE] | 53 |  |
| O=P(O)(O)OP(=O)(O)OCC#CCO [4-HYDROXYBUT-2-YNYL DIPHOSPHATE] | 26 |  |
| O=P(O)(O)OP(=O)(O)OCc1ccccn1 [(PYRIDIN-2-YL)-METHYL-DIPHOSPHATE] | 1200 |  |
| O=P(O)(O)OP(=O)(O)OCc1ccncc1 [(PYRIDIN-4-YL)-METHYL-DIPHOSPHATE] | 149 |  |
| C#CCCOP(=O)(O)OP(=O)(O)O [BUT-3-YNYL DIPHOSPHATE] | 0.45 | 0.06 |
| N#CCOP(=O)(O)OP(=O)(O)O [CYANOMETHYL DIPHOSPHATE] | 245 |  |
| C#CCCCOP(=O)(O)OP(=O)(O)O [PENT-4-YNYL DIPHOSPHATE] | 6.5 |  |
| C#CCOP(=O)(O)OP(=O)(O)O [PROP-2-YNYL DIPHOSPHATE] | 6.7 |  |
| O=P(O)(O)OP(=O)(O)OCCc1cccnc1 [PYRIDIN-3-YL-ETHYL-DIPHOSPHATE] | 9.1 | 1.2 |
| O=P(O)(O)OP(=O)(O)OCCCc1cccnc1 [PYRIDIN-3-YL-PROPYL-DIPHOSPHATE] | 463 |  |
| O=P(O)(O)C(O)(Cc1cccnc1)P(=O)(O)O [RISEDRONIC ACID] | > 1000 |  |
